Here are results for 32 compounds from ChEMBL document CHEMBL1126043, “Novel thiazolidine-2,4-diones as potent euglycemic agents” (1992).

Holding throughout (assay type): functional
Experiment [1] deals with Mus musculus. Put plainly: In vivo euglycemic activity (administered by oral gavage) in C57/6J-ob/ob mice by normalization of blood glucose levels at a dose of 1 mg/kg. The method in brief:
(§1)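 Mice bled from retro-orbital sinus into tubes with 2% sodium heparin for baseline glucose, then dosed by oral gavage once daily for 4 days in 0.25% (w/v) methylcellulose in water, no pH adjustment (0.1 mL per 20 g). Bled 24 h after fourth dose. Samples centrifuged 2 min at 10000g. Plasma glucose measured by hexokinase UV method. Results scaled to vehicle (0%) and ciglitazone 50 mg/kg (100%).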

For experiment [2], the system named is Mus musculus. Put plainly: In vivo euglycemic activity (administered by oral gavage) in C57/6J-ob/ob mice by normalization of blood glucose levels at a dose of 10 mg/kg. The method, boiled down: as §1
Experiment [3] has as its system Mus musculus. Put plainly: In vivo euglycemic activity (administered by oral gavage) in C57/6J-ob/ob mice measured by normalization of blood glucose levels at a dose of 5 mg/kg.

For the compound `COc1ccc(-c2nc(CCC(=O)c3ccc(/C=C4\SC(=O)NC4=O)cc3)c(C)o2)cc1`, the Normalization in experiment [1] is 62%.

With `O=C1NC(=O)C(Cc2ccc(C(=O)CCCc3ccccc3)cc2)S1` (centres undefined), in experiment [2], the Normalization came to 26%. With `O=C1NC(=O)C(Cc2ccc(C(=O)CCc3ccc(-c4ccccc4)cc3)cc2)S1` (centres undefined), the Normalization stood at 71% in experiment [2] and 54% in experiment [3]. For the compound `COc1ccccc1CCC(=O)c1ccc(CC2SC(=O)NC2=O)cc1` (centres undefined), the Normalization in experiment [2] was 0%. In turn, `Cc1oc(-c2ccccc2)nc1CNS(=O)(=O)c1ccc(CC2SC(=O)NC2=O)cc1` (centres undefined) gave a Normalization in experiment [3] of 0%.

As to `O=C1NC(=O)C(Cc2ccc(C(=O)/C=C/c3cccc(Cl)c3)cc2)S1` (centres undefined), the Normalization in experiment [2] turned out to be 4%.

With `O=C1NC(=O)C(Cc2ccc(C(=O)/C=C/c3ccccc3Cl)cc2)S1` (centres undefined), the Normalization in experiment [2] was 44%; in experiment [3] it was 65%. The compound `COc1ccc(CCC(=O)c2ccc(CC3SC(=O)NC3=O)cc2)cc1` (centres undefined) displayed a Normalization in experiment [2] of 50%. Regarding `O=C1NC(=O)C(Cc2ccc(C(O)CCc3ccccc3)cc2)S1` (centres undefined), the Normalization in experiment [2] is 89%; in experiment [3] it was 47%.

`O=C1NC(=O)C(Cc2ccc(C(=O)/C=C/c3ccc(Br)cc3)cc2)S1` (centres undefined) yielded a Normalization in experiment [2] of 28%. The same measure, in the same setting: the figure for `O=C1NC(=O)C(Cc2ccc(C(=O)CCc3ccco3)cc2)S1` (centres undefined) is 24%. Regarding `CN(C)c1ccc(/C=C/C(=O)c2ccc(CC3SC(=O)NC3=O)cc2)cc1` (centres undefined), the Normalization in experiment [2] amounted to 17%.

Consider `CCN(C(=O)Cc1nc(-c2ccccc2)oc1C)c1ccc(CC2SC(=O)NC2=O)cc1` (centres undefined), for which, in experiment [3], the Normalization is listed as 25%. For `O=C1NC(=O)C(Cc2ccc(C(=O)/C=C/c3nc4ccccc4s3)cc2)S1` (centres undefined), the Normalization in experiment [2] was 0%. On to `Cc1oc(-c2ccco2)nc1CCC(=O)c1ccc(CC2SC(=O)NC2=O)cc1` (centres undefined), for which the Normalization in experiment [1] was 61%.

In turn, `Cc1oc(-c2ccccc2)nc1CC(=O)N(C)c1ccc(CC2SC(=O)NC2=O)cc1` (centres undefined) registered a Normalization in experiment [3] of 9%. Turning to `CCc1ccc(CCC(=O)c2ccc(CC3SC(=O)NC3=O)cc2)nc1` (centres undefined), the Normalization in experiment [2] was found to be 41%; in experiment [3] it was 0%.

Compound `Cc1ccccc1/C=C/C(=O)c1ccc(CC2SC(=O)NC2=O)cc1` (centres undefined) yielded a Normalization in experiment [2] of 21%. Still for that read-out and setting: the figure for `O=C1NC(=O)C(Cc2ccc(C(O)CCc3ccccn3)cc2)S1` (centres undefined) is 13%; for `O=C1NC(=O)C(Cc2ccc(C(=O)/C=C/c3ccco3)cc2)S1` (centres undefined) it is 65%. Regarding `O=C1NC(=O)C(Cc2ccc(C(=O)/C=C/c3ccccc3C(F)(F)F)cc2)S1` (centres undefined), the results for the Normalization in experiment [2] and in experiment [3] were 57% and 39%, respectively. For the compound `Cc1oc(-c2ccccc2)nc1CN(C)S(=O)(=O)c1ccc(CC2SC(=O)NC2=O)cc1` (centres undefined), the Normalization in experiment [3] came out at 9%.

On to `Cc1oc(-c2ccccc2)nc1CN(C(=O)c1ccc(CC2SC(=O)NC2=O)cc1)c1ccccc1` (centres undefined), for which the Normalization in experiment [3] is given as 23%.

On to `O=C1NC(=O)C(Cc2ccc(C(=O)CCc3ccc(OCc4ccccc4)cc3)cc2)S1` (centres undefined), for which, in experiment [2], the Normalization came to 45%. In the case of `Cc1oc(-c2ccccc2)nc1/C=C/C(=O)c1ccc(CC2SC(=O)NC2=O)cc1` (centres undefined), the Normalization in experiment [2] was 59%; in experiment [3], 100%. In experiment [2], `O=C1NC(=O)C(Cc2ccc(C(=O)/C=C/c3ccccc3Cc3ccccc3)cc2)S1` (centres undefined) had a Normalization of 56%. As to `Cc1oc(-c2cccs2)nc1CCC(=O)c1ccc(/C=C2\SC(=O)NC2=O)cc1`, the Normalization in experiment [1] turned out to be 100%. Compound `Cc1oc(-c2ccccc2)nc1CC/C(=N\OCc1ccccc1)c1ccc(CC2SC(=O)NC2=O)cc1` (centres undefined) registered a Normalization in experiment [3] of 17%.

The compound `Cc1oc(-c2ccc3ccccc3c2)nc1CCC(=O)c1ccc(CC2SC(=O)NC2=O)cc1` (centres undefined) showed a Normalization in experiment [1] of 39%. `O=C1NC(=O)C(Cc2ccc(C(=O)Cc3ccccc3)cc2)S1` (centres undefined) gave a Normalization in experiment [2] of 0%. Consider `COc1ccc(/C=C/C(=O)c2ccc(CC3SC(=O)NC3=O)cc2)cc1` (centres undefined), for which the Normalization amounted to 68% in experiment [2] and 0% in experiment [3]. Regarding `CCOC(=O)c1ccc(/C=C/C(=O)c2ccc(CC3SC(=O)NC3=O)cc2)cc1` (centres undefined), the Normalization in experiment [2] is recorded as 4%.
